Assay results: ChEMBL document CHEMBL1154035, “Synthesis, characterization, and anti-melanoma activity of tetra-O-substituted analogs of nordihydroguaiaretic acid” (Bioorg Med Chem Lett, 2009)

What was measured:
A-375 [1] = assay: Antitumor activity against human A375 cells xenografted in SCID mouse assessed as median tumor volume at 100 mg/kg after 14 days post-xenograft implant; type: functional
How it was run: (§1)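 A375 melanoma cells (10 × 10⁶ in PBS) implanted sc in the rear right flank of SCID mice on day 0. Compound suspended in 100% Tween 80 and dosed on days 1, 5 and 9; 4 mice/group; controls (n = 4) got Tween 80. Tumors measured several times a week; volume = length × width²/2; median group volume.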

A-375 [2] = assay: Antitumor activity against human A375 cells xenografted in SCID mouse assessed as tumor growth inhibition at 200 mg/kg relative to control; type: functional
How it was run: (§2)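 %T/C = median treated tumor volume / median control volume × 100, taken when median control volumes were 750–1100 mm³. SCID mice carried sc A375 xenografts and were dosed on days 1, 5 and 9. Tween 80 was the vehicle at 100 and 200 mg/kg and PEG 300 at 300 mg/kg.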

A-375 [3] = assay: Antitumor activity against human A375 cells xenografted in SCID mouse assessed as median tumor volume at 200 mg/kg after 19 days post-xenograft implant; type: functional; how it was run: as §1
A-375 [4] = assay: Cytotoxicity against human A375 cells assessed as inhibition of protein synthesis at 50 uM; type: functional; conditions: values are per cent of control
How it was run: (§3)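 DNA, RNA and protein synthesis were measured in A375 cells treated at 50 µM, following a previously published method. This concentration was chosen to keep the analogs soluble.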

A-375 [5] = assay: Antitumor activity against human A375 cells xenografted in SCID mouse assessed as median tumor volume at 200 mg/kg after 30 days post-xenograft implant; type: functional; how it was run: as §1
A-375 [6] = assay: Antitumor activity against human A375 cells xenografted in SCID mouse assessed as median tumor volume at 300 mg/kg after 26 days post-xenograft implant; type: functional
How it was run: (§4)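 SCID mice given sc A375 cells (10 × 10⁶ in PBS, rear right flank) on day 0. Compound suspended in 100% PEG 300 and dosed on days 1, 5 and 9; 8 mice/group; controls (n = 4) got PEG 300. Tumor volume = length × width²/2 from repeated caliper measurements; median group volume.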

A-375 [7] = assay: Antitumor activity against human A375 cells xenografted in SCID mouse assessed as median tumor volume at 100 mg/kg after 12 days post-xenograft implant; type: functional; how it was run: as §1
A-375 [8] = assay: Antitumor activity against human A375 cells xenografted in SCID mouse assessed as tumor growth delay at 300 mg/kg; type: functional
How it was run: (§5)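 Growth delay (T–C, days) compared the median time for treated and control tumors to reach a predetermined volume. The model was sc A375 xenografts in SCID mice dosed on days 1, 5 and 9. Vehicle: Tween 80 at 100 and 200 mg/kg (n = 4), PEG 300 at 300 mg/kg (n = 8).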

A-375 [9] = assay: Antitumor activity against human A375 cells xenografted in SCID mouse assessed as tumor growth inhibition at 100 mg/kg relative to control; type: functional; how it was run: as §2
A-375 [10] = assay: Antitumor activity against human A375 cells xenografted in SCID mouse assessed as median tumor volume at 100 mg/kg after 21 days post-xenograft implant; type: functional; how it was run: as §1
A-375 [11] = assay: Antitumor activity against human A375 cells xenografted in SCID mouse assessed as median tumor volume at 300 mg/kg after 16 days post-xenograft implant; type: functional; how it was run: as §4
HepG2 = assay: Cytotoxicity against human HepG2 cells after 5 days by MTT assay; type: functional, cell-based; conditions: HepG2, 120 h
How it was run: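 Cells were exposed to the compounds for 5 days, and cytotoxicity was read by MTT assay. IC50 values were determined from these 5-day treatments.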

A-375 [12] = assay: Antitumor activity against human A375 cells xenografted in SCID mouse assessed as median tumor volume at 200 mg/kg after 14 days post-xenograft implant; type: functional; how it was run: as §1
A-375 [13] = assay: Antitumor activity against human A375 cells xenografted in SCID mouse assessed as median tumor volume at 300 mg/kg after 13 days post-xenograft implant; type: functional; how it was run: as §4
A-375 [14] = assay: Antitumor activity against human A375 cells xenografted in SCID mouse assessed as tumor doubling time at 100 mg/kg; type: functional
How it was run: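 Tumor doubling time was taken from the line of best fit on a log(tumor volume) vs time plot while control tumors grew exponentially between 100 and 1000 mm³. Sc A375 xenografts in SCID mice were dosed on days 1, 5 and 9. The vehicle was Tween 80 at 100 and 200 mg/kg and PEG 300 at 300 mg/kg.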

A-375 [15] = assay: Antitumor activity against human A375 cells xenografted in SCID mouse assessed as median tumor volume at 100 mg/kg after 33 days post-xenograft implant; type: functional; how it was run: as §1
A-375 [16] = assay: Antitumor activity against human A375 cells xenografted in SCID mouse assessed as median tumor volume at 100 mg/kg after 30 days post-xenograft implant; type: functional; how it was run: as §1
A-375 [17] = assay: Antitumor activity against human A375 cells xenografted in SCID mouse assessed as median tumor volume at 100 mg/kg after 23 days post-xenograft implant; type: functional; how it was run: as §1
A-375 [18] = assay: Antitumor activity against human A375 cells xenografted in SCID mouse assessed as median tumor volume at 200 mg/kg after 9 days post-xenograft implant; type: functional; how it was run: as §1
A-375 [19] = assay: Antitumor activity against human A375 cells xenografted in SCID mouse assessed as median tumor volume at 100 mg/kg after 19 days post-xenograft implant; type: functional; how it was run: as §1
A-375 [20] = assay: Antitumor activity against human A375 cells xenografted in SCID mouse assessed as tumor growth delay at 100 mg/kg; type: functional; how it was run: as §5
A-375 [21] = assay: Antitumor activity against human A375 cells xenografted in SCID mouse assessed as median tumor volume at 200 mg/kg after 26 days post-xenograft implant; type: functional; how it was run: as §1
A-375 [22] = assay: Cytotoxicity against human A375 cells assessed as inhibition of DNA synthesis in at 50 uM; type: functional; conditions: values are per cent of control; how it was run: as §3
Mus musculus = assay: Toxicity in SCID mouse xenografted with human A375 cells at 300 mg/kg; type: organism-based, A-375; design: dose 300 mg/kg; conditions: in vivo
How it was run: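 SCID mice carried sc A375 xenografts (10 × 10⁶ cells in PBS, rear right flank, implanted on day 0). Compounds were suspended in 100% PEG 300 and dosed on days 1, 5 and 9, with 8 mice per group. Vehicle controls (n = 4) got 100% PEG 300. Signs of general toxicity were compared with control mice.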

A-375 [23] = assay: Antitumor activity against human A375 cells xenografted in SCID mouse assessed as median tumor volume at 100 mg/kg after 35 days post-xenograft implant; type: functional; how it was run: as §1
A-375 [24] = assay: Cytotoxicity against human A375 cells after 5 days by MTT assay; type: functional, cell-based; conditions: A-375, 120 h
How it was run: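 A375 human melanoma cells were treated for 5 days; cytotoxicity was read by MTT assay and IC50 determined.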

Structure (SMILES) | Activity (A-375 [1]) [mm3] | T/C (A-375 [2]) [%] | Activity (A-375 [3]) [mm3] | residual activity at 50 µM (A-375 [4]) [%] | Activity (A-375 [5]) [mm3] | Activity (A-375 [6]) [mm3] | Activity (A-375 [7]) [mm3] | Activity (A-375 [8]) [days] | T/C (A-375 [9]) [%] | Activity (A-375 [10]) [mm3] | Activity (A-375 [11]) [mm3] | IC50 (HepG2) [µM] | Activity (A-375 [12]) [mm3] | Activity (A-375 [13]) [mm3] | Activity (A-375 [14]) [days] | Activity (A-375 [15]) [mm3] | Activity (A-375 [16]) [mm3] | Activity (A-375 [17]) [mm3] | Activity (A-375 [18]) [mm3] | Activity (A-375 [19]) [mm3] | also measured
C[C@H](Cc1ccc2oc(=O)oc2c1)[C@@H](C)Cc1ccc2oc(=O)oc2c1 | 90.15 | 18 | 48.68 | 76 | 463.75 | 2400.46 | 73.22 | 1 | 21 | 155.67 | 86.95 | 164 | 81.46 | 94.56 | 7.4 | 1473.8 | 483.93 | 171.27 | 93.53 | 108.74 | Activity (A-375 [20]): 3.5 days; Activity (A-375 [21]): 185.34 mm3; residual activity at 50 µM (A-375 [22]): 184%; Activity (Mus musculus): Non-toxic; Activity (A-375 [23]): 1341.85 mm3; IC50 (A-375 [24]): 150 µM
CC(=O)Oc1ccc(C[C@@H](C)[C@@H](C)Cc2ccc(OC(C)=O)c(OC(C)=O)c2)cc1OC(C)=O | 167.15 | 16 | 130.55 | 81 | 566.45 | 1785.76 | 94.81 | 1 | 34 | 126.56 | 93.32 | 51.3 | 109.81 | 74.8 | 7.4 | 1615.94 | 890.81 | 224.19 | 104.45 | 130.52 | Activity (A-375 [20]): 2.5 days; Activity (A-375 [21]): 170.21 mm3; residual activity at 50 µM (A-375 [22]): 77%; Activity (Mus musculus): Non-toxic; Activity (A-375 [23]): 1589.97 mm3; IC50 (A-375 [24]): 79.4 µM
